Active and inactive are the calls of the source. The calls are words filed in the database; no cut-off is given here.
Key:
A549 [1] = experiment: Inhibition of colony formation in human A549 cells at 5 nM incubated for 3 days followed by further incubation in drug-free medium and measured after 15 days by crystal violet staining-based inverted microscopic analysis; assay type: functional, cell-based
How it was run: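 500 A549 cells/well incubated 24 h, then treated with 5, 10 or 20 nM for 3 days, followed by drug-free medium changed every 3 days. At day 15 after plating, colonies fixed in 95% ethanol 15 min, stained with 0.1% crystal violet, counted (colony = over 100 cells); mean ± SD of three independent experiments.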

A549 [2] = experiment: Induction of apoptosis in human A549 cells assessed as viable cells at 90 nM after 12 hrs by Annexin-V FITC/propidium iodide staining based flow cytometric analysis (reference value: 97.18%); assay type: functional; settings: A549, 12 h, read-out: Activity
A549 [3] = experiment: Cell cycle arrest in human A549 cells assessed as accumulation at G1 phase at 60 nM after 24 hrs by propidium iodide/RNase A staining-based flow cytometric analysis (reference value: 57.41%); assay type: functional
A549 [4] = experiment: Induction of apoptosis in human A549 cells assessed as early apoptotic cells at 30 nM after 12 hrs by Annexin-V FITC/propidium iodide staining based flow cytometric analysis (reference value: 0.32%); assay type: functional
A549 [5] = experiment: Cell cycle arrest in human A549 cells assessed as accumulation at S phase at 90 nM after 24 hrs by propidium iodide/RNase A staining-based flow cytometric analysis (reference value: 12.57%); assay type: functional
A-375 = experiment: Antiproliferative activity against human A375 cells assessed as reduction in cell viability measured after 72 hrs by MTT assay; assay type: functional, cell-based; settings: A-375, 72 h
How it was run: (§1)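 Cells seeded at 5×10^3 per well and cultured overnight, then exposed for 72 h at 37 °C to six concentrations from 10 µM down to 0.0001 µM (from 10 mM DMSO stock diluted in medium; vehicle 1% DMSO in PBS). MTT at 0.5 mg/mL was added for 4 h, formazan dissolved in DMSO, and A570 read. IC50 given as mean ± SD of three independent experiments.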

A549 [6] = experiment: Induction of apoptosis in human A549 cells assessed as viable cells at 60 nM after 12 hrs by Annexin-V FITC/propidium iodide staining based flow cytometric analysis (reference value: 97.18%); assay type: functional; settings: A549, 12 h, read-out: Activity
A549 [7] = experiment: Induction of apoptosis in human A549 cells assessed as nuclear fragmentation at 90 nM after 24 hrs by […] staining-based confocal laser scanning microscopic analysis; assay type: functional, cell-based
How it was run: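 A549 exposed to 30, 60 and 90 nM for 24 h, stained with Hoechst 33342, imaged by confocal laser scanning microscopy; strongly blue-fluorescent nuclei scored as apoptotic.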

MDA-MB-231 = experiment: Antiproliferative activity against human MDA-MB-231 cells assessed as reduction in cell viability measured after 72 hrs by MTT assay; assay type: functional, cell-based; settings: MDA-MB-231, 72 h; how it was run: as §1
A549 [8] = experiment: Induction of apoptosis in human A549 cells assessed as viable cells at 60 nM after 6 hrs by Annexin-V FITC/propidium iodide staining based flow cytometric analysis; assay type: functional; settings: A549, 6 h, read-out: Activity
How it was run: (§2)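 Time-course: A549 (2×10^5 cells/well, grown overnight) exposed to 60 nM for 6, 12 or 24 h; untreated control. Cells trypsinized, washed in cold PBS, stained 15 min with Annexin V-FITC in binding buffer, then PI, and read by flow cytometry; duplicate experiments.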

A549 [9] = experiment: Induction of apoptosis in human A549 cells assessed as necrotic cells at 60 nM after 6 hrs by Annexin-V FITC/propidium iodide staining based flow cytometric analysis; assay type: functional; how it was run: as §2
A549 [10] = experiment: Cell cycle arrest in human A549 cells assessed as accumulation at G1 phase at 90 nM after 24 hrs by propidium iodide/RNase A staining-based flow cytometric analysis (reference value: 57.41%); assay type: functional
A549 [11] = experiment: Cell cycle arrest in human A549 cells assessed as accumulation at G2 phase at 30 nM after 24 hrs by propidium iodide/RNase A staining-based flow cytometric analysis (reference value: 30.02%); assay type: functional
A549 [12] = experiment: Cell cycle arrest in human A549 cells assessed as accumulation at S phase at 30 nM after 24 hrs by propidium iodide/RNase A staining-based flow cytometric analysis (reference value: 12.57%); assay type: functional
A549 [13] = experiment: Induction of apoptosis in human A549 cells assessed as late apoptotic cells at 90 nM after 12 hrs by Annexin-V FITC/propidium iodide staining based flow cytometric analysis (reference value: 1.22%); assay type: functional
A549 [14] = experiment: Induction of apoptosis in human A549 cells assessed as early apoptotic cells at 60 nM after 12 hrs by Annexin-V FITC/propidium iodide staining based flow cytometric analysis (reference value: 0.32%); assay type: functional
A549 [15] = experiment: Induction of apoptosis in human A549 cells assessed as necrotic cells at 90 nM after 12 hrs by Annexin-V FITC/propidium iodide staining based flow cytometric analysis (reference value: 1.28%); assay type: functional
A549 [16] = experiment: Induction of apoptosis in human A549 cells assessed as increase in caspase9 expression by Western blot analysis; assay type: functional, cell-based
How it was run: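 A549 treated 30, 60 and 90 nM for 24 h; lysates normalized by BCA, 30 μg protein denatured in SDS buffer at 100 °C 8 min, SDS-PAGE, PVDF transfer, blocked in 5% milk/TBS-0.05% Tween 2 h, primary antibodies overnight at 4 °C, HRP anti-rabbit IgG 2 h, ECL detection; β-actin loading control.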

**Q.** `COc1cc(C[C@H]2NC(=O)[C@H](C(C)C)N(C)C(=O)/C(C)=C/C[C@@H](OC)/C(C)=C/C=C/[C@@H](C)[C@@H](c3ccccc3)OC(=O)[C@H](C(C)C)NC2=O)ccc1O` was tested. Which inhibition (A549 [1]) did it give?
**A.** Active

**Q.** And the viability at 0.09 µM (A549 [2])?
**A.** 55.4%

**Q.** And the Activity (A549 [3])?
**A.** 44.44%

**Q.** And the Activity (A549 [4])?
**A.** 1.21%

**Q.** What about the Activity (A549 [5]) of the same molecule?
**A.** 4.46%

**Q.** What about the IC50 (A-375) of the same molecule?
**A.** 4.3 nM

**Q.** And the viability at 0.06 µM (A549 [6])?
**A.** 66.2%

**Q.** And the Activity (A549 [7])?
**A.** Active

**Q.** What about the IC50 (MDA-MB-231) of the same molecule?
**A.** 12.5 nM

**Q.** And the viability at 0.06 µM (A549 [8])?
**A.** 92.3%

**Q.** What about the Activity (A549 [9]) of the same molecule?
**A.** 2.3%

**Q.** And the Activity (A549 [10])?
**A.** 37.81%

**Q.** And the Activity (A549 [11])?
**A.** 37.66%

**Q.** What about the Activity (A549 [12]) of the same molecule?
**A.** 13.21%

**Q.** And the Activity (A549 [13])?
**A.** 28.22%

**Q.** And the Activity (A549 [14])?
**A.** 3.55%

**Q.** What about the Activity (A549 [15]) of the same molecule?
**A.** 12.85%

**Q.** And the Activity (A549 [16])?
**A.** Dose-dependent effect

From ChEMBL document CHEMBL4346669, “Novel nannocystin A analogues as anticancer therapeutics: Synthesis, biological evaluations and structure-activity relationship studies” (Eur J Med Chem, 2019)
